From ChEMBL document CHEMBL1687909, “Design, synthesis, and biological evaluation of new cinnamic derivatives as antituberculosis agents” (J Med Chem, 2011)
pIC50: −log10 of the molar value. ≈ marks a conversion by molar mass, not a printed value. Calls of active or inactive are those of the source. The rule behind the calls is not given here.

Legend:
[1] = test system: Mycobacterium tuberculosis; assay: Antituberculosis activity against Mycobacterium tuberculosis H37Rv after 7 days by MTT assay; type: functional; details: 168 h
In short: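 Colorimetric MTT microassay: serial 2-fold dilutions from DMSO stocks in Middlebrook 7H9 broth, bacterial suspension in 7H9 added. After 6 days, MTT (1 mg/mL) added; 1 day later solubilization buffer, OD 570 nm. MIC = lowest concentration inhibiting growth, untreated bacilli as growth control.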

[2] = test system: THP-1; assay: Cytotoxicity against human THP1 cells after 72 hrs by MTT assay; type: cell-based; details: THP-1, 72 h
[3] = Selectivity index, ratio of IC50 for human THP1 cells to MIC for Mycobacterium tuberculosis H37Rv; type: functional, THP-1
[4] = test system: Mycobacterium tuberculosis; assay: Antimycobacterial activity against Mycobacterium tuberculosis assessed as inhibition of mycolic acid biosynthesis by TLC; type: functional, organism-based
In short: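 Cells saponified in 40% KOH/methoxyethanol overnight at 100 °C, acidified with H2SO4, lipids ether-extracted, fatty acids methylated; methyl esters resolved by silica TLC in dichloromethane, phosphorimaged.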

[5] = test system: Mycobacterium tuberculosis; assay: Selectivity ratio of MIC for isoniazid to compound for Mycobacterium tuberculosis 1400; type: functional
[6] = test system: Mycobacterium tuberculosis; assay: Selectivity ratio of MIC for isoniazid to compound for Mycobacterium tuberculosis MYC5165; type: functional

Structure (SMILES)	MIC [1]	pIC50 [2]	Selectivity Index [3]	further results
FC(F)(F)Oc1ccc(C2CC2c2nnc3c4ccccc4cnn23)cc1 (racemic)	170 µM (≈ 63 µg/mL)			
FC(F)(F)COc1ccc(/C=C/c2nnc3c4ccccc4cnn23)cc1	170 µM (≈ 63 µg/mL)			
FC(F)(F)Oc1ccc(/C=C/c2nnc3c4ccccc4cnn23)cc1	702 µM (≈ 250 µg/mL)			
O=C(/C=C/c1ccc(OCC(F)(F)F)cc1)N/N=c1/[nH]ncc2ccccc12	20 µM (≈ 7.77 µg/mL)			
CCOc1ccc(/C=C/c2nnc3c4ccccc4cnn23)cc1	39 µM (≈ 12.3 µg/mL)			
COc1ccc(/C=C/c2nnc3c4ccccc4cnn23)cc1	53 µM (≈ 16 µg/mL)	3.16	13	
CC(C)=CCOc1ccc(/C=C/C(=O)NNC(=O)c2ccncc2)cc1	2.3 µM (≈ 0.808 µg/mL)	3.59	111	inhibition [4]: Active
CCOc1ccc(C2CC2c2nnc3c4ccccc4cnn23)cc1 (racemic)	378 µM (≈ 125 µg/mL)			
CC(C)=CCC/C(C)=C/COc1ccc(/C=C/C(=O)NNC(=O)c2ccncc2)cc1	1.9 µM (≈ 0.797 µg/mL)	4.37	22	inhibition [4]: Active
CC(C)=CCC/C(C)=C/COc1ccc(/C=C/C(=O)N/N=c2/[nH]ncc3ccccc23)cc1	72 µM (≈ 31.9 µg/mL)	4.25	0.8	
CC(C)=CCC/C(C)=C/COc1ccc(C2CC2c2nnc3c4ccccc4cnn23)cc1 (racemic)	28 µM (≈ 12.3 µg/mL)			
COc1ccc(/C=C/C(=O)N[C@@H]2CONC2=O)cc1	950 µM (≈ 249 µg/mL)			
CC(C)=CCOc1ccc(/C=C/C(=O)N/N=c2/[nH]ncc3ccccc23)cc1	21 µM (≈ 7.86 µg/mL)	4.59	1	
O=C(/C=C/c1ccc(OC(F)(F)F)cc1)NNC(=O)c1ccncc1	1.1 µM (≈ 0.386 µg/mL)			inhibition [4]: Active
COc1ccc(C2CC2c2nnc3c4ccccc4cnn23)cc1 (racemic)	395 µM (≈ 125 µg/mL)			
COc1ccc(/C=C/C(=O)NNC(=O)c2ccncc2)cc1	0.3 µM (≈ 0.0892 µg/mL)	3.77	560	inhibition [4]: Active
COc1ccc(/C=C/C(=O)N/N=c2/[nH]ncc3ccccc23)cc1	50 µM (≈ 16 µg/mL)	3.36	8	
CCOc1ccc(/C=C/C(=O)NNC(=O)c2ccncc2)cc1	1.3 µM (≈ 0.405 µg/mL)			inhibition [4]: Active
CC(C)=CCOc1ccc(C2CC2c2nnc3c4ccccc4cnn23)cc1 (racemic)	21 µM (≈ 7.78 µg/mL)			
O=C(/C=C/c1ccc(OCC(F)(F)F)cc1)NNC(=O)c1ccncc1	2.2 µM (≈ 0.804 µg/mL)			inhibition [4]: Active
CCOc1ccc(/C=C/C(=O)N/N=c2/[nH]ncc3ccccc23)cc1	12 µM (≈ 4.01 µg/mL)			
NNC(=O)c1ccncc1 [ISONIAZID]	0.6 µM (≈ 0.0823 µg/mL)	< 2.44	>6081	
CC(C)=CCOc1ccc(/C=C/c2nnc3c4ccccc4cnn23)cc1	1.4 µM (≈ 0.499 µg/mL)	3.35	320	Ratio [5]: 100; Ratio [6]: 1800
O=C(/C=C/c1ccc(OC(F)(F)F)cc1)N/N=c1/[nH]ncc2ccccc12	21 µM (≈ 7.86 µg/mL)			
FC(F)(F)COc1ccc(C2CC2c2nnc3c4ccccc4cnn23)cc1 (racemic)	1300 µM (≈ 500 µg/mL)			
CC(C)=CCC/C(C)=C/COc1ccc(/C=C/c2nnc3c4ccccc4cnn23)cc1	19 µM (≈ 8.07 µg/mL)	3.59	13	
